Source: paper PMC3024764 (The Journal of Biological Chemistry, 2010)

What was measured:
DU145 xenografts = experiment: Anti-tumor activity in human prostate cancer DU145 xenografts in nude mice; format: in vivo, human tumor in BALB/c-nu/nu mice; settings: taxol alone, 60 mg/kg i.v. day 0; data not shown
Outline: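 DU145 cells implanted s.c. into right flank of 5–6-week-old male BALB/c nude mice; tumor pieces passaged s.c. into new mice. At ~100 mm3 (day 0), six mice/group. Taxol 60 mg/kg i.v. on day 0; test compound or vehicle given intratumorally on days 0 and 5. Caliper volume = longest × shortest²/2; body weight tracked; Student's t test.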

DU145 cells [1] = format: cell-based, human; settings: for intracellular accumulation, fluorescence microscopy: 20 µM FITC-labeled peptide, 4 h (Fig. S1A; method section: 10 μM)
Outline: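 FITC-labeled peptides were added to the DU145 culture medium at 10 um and incubated for 4 h. Intracellular distribution of fluorescein was then imaged by fluorescence microscopy with a CCD camera.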

DU145 cells [2] = experiment: Flow cytometric cell cycle analysis of DU145 cells; format: cell-based, human; settings: 20 μM peptide, 24 h (Fig. 2A)
endogenous p27^Kip1 = format: cell-based, human; settings: 20 μM FITC-labeled peptide, 24 h (Fig. 2B)
Outline: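 DU145 cells (RPMI 1640, 10% FBS, 100 ug/ml kanamycin, 5% CO2) were exposed to 20 uM FITC-labeled cell-permeable peptides, or no peptide, for 24 h. Whole lysates or separated cytoplasmic and nuclear fractions were immunoblotted for endogenous p27Kip1 using nitrocellulose and ECL, with β-actin and topoisomerase II as markers. For localization, cells were formaldehyde-fixed, stained with anti-p27Kip1 and Alexa Fluor 568 secondary, and counterstained with Hoechst 33342.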

DU145 cells [3] = experiment: Apoptosis of DU145 cells; format: cell-based, human; settings: 20 μM peptide, 72 h; flow cytometry (Fig. 3A)

Compound | inhibitory effect on tumor growth, given alone (DU145 xenografts) | intracellular accumulation, fluorescence microscopy (DU145 cells [1]) | intracellular accumulation, flow cytometric analysis (DU145 cells [1]; FITC-labeled peptide (Fig. S1B)) | increase in the number of cells in G1 phase (DU145 cells [2]) | expression of p27^Kip1 (endogenous p27^Kip1) | increase in the sub-G1 fraction (DU145 cells [3])
CC(=O)O[C@H]1C(=O)[C@@]2(C)[C@H]([C@H](OC(=O)c3ccccc3)[C@]3(O)C[C@H](OC(=O)[C@H](O)[C@@H](NC(=O)c4ccccc4)c4ccccc4)C(C)=C1C3(C)C)[C@]1(OC(C)=O)CO[C@@H]1C[C@@H]2O [taxol] | did not show an inhibitory effect |  |  |  |  | 
GGGRRRRRRGC-KKPGLDRDQT [R8-T198mu] |  | had accumulated in cells | had accumulated almost equally in cells | not with Arg^8 and R8-T198mu | not R8-T198mu enhances the expression of p27^Kip1 | not with R8-T198mu
GGGRRRRRRRRGC [Arg^8, reference compound] |  | had accumulated in cells |  | not with Arg^8 and R8-T198mu |  | 
